ChEMBL document CHEMBL1938268, “Synthesis, characterization and in vitro biological evaluation of some novel diarylsulfonylureas as potential cytotoxic and antimicrobial agents” (Bioorg Med Chem Lett, 2012)
≈ marks a conversion by molar mass, not a printed value.

Tests used:
[1] = Toxicity against Brine shrimp nauplii after 24 hrs; format: organism-based; settings: artemia salina, in vivo; read-out: ED50
Procedure, shortened: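 Artemia salina nauplii hatched 38 h in sterile brine (sea salt 38 g/L, pH 8.5) under aeration; 10 nauplii per vial exposed to graded compound concentrations in 5 mL final volume, 37 °C, 24 h under incandescent light. Survivors counted; percent lethality versus vehicle-treated controls; ED50 from probit analysis; podophyllotoxin positive control.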

[2] = test system: Bacillus subtilis; assay: Antibacterial activity against Bacillus subtilis NCIM 2063 after 24 hrs by agar well diffusion assay; format: functional; settings: NCIM 2063, 24 h
Procedure, shortened: (§1)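 Agar well diffusion per NCCLS; NCIM standard strains. Nutrient agar seeded with 0.1 mL bacterial suspension in sterile 0.85% saline at 10⁵ CFU/mL. Plates in triplicate, 37 0.5 °C, 24 h. MIC taken as lowest concentration giving complete growth inhibition.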

[3] = test system: Staphylococcus aureus; assay: Antibacterial activity against Staphylococcus aureus NCIM 2079 after 24 hrs by agar well diffusion assay; format: functional; settings: NCIM 2079, 24 h; procedure, shortened: as §1
[4] = test system: Micrococcus luteus; assay: Antibacterial activity against Micrococcus luteus NCIM 2155 after 24 hrs by agar well diffusion assay; format: functional; settings: NCIM 2155, 24 h; procedure, shortened: as §1
[5] = test system: Pseudomonas aeruginosa; assay: Antibacterial activity against Pseudomonas aeruginosa NCIM 2036 after 24 hrs by agar well diffusion assay; format: functional; settings: NCIM 2036, 24 h; procedure, shortened: as §1
[6] = test system: Klebsiella pneumoniae; assay: Antibacterial activity against Klebsiella pneumoniae NCIM 5082 after 24 hrs by agar well diffusion assay; format: functional; settings: NCIM 5082, 24 h; procedure, shortened: as §1
[7] = test system: Escherichia coli; assay: Antibacterial activity against Escherichia coli NCIM 2065 after 24 hrs by agar well diffusion assay; format: functional; settings: NCIM 2065, 24 h; procedure, shortened: as §1
[8] = test system: Proteus vulgaris; assay: Antibacterial activity against Proteus vulgaris NCIM 2813 after 24 hrs by agar well diffusion assay; format: functional; settings: NCIM 2813, 24 h; procedure, shortened: as §1
[9] = test system: Candida albicans; assay: Antifungal activity against Candida albicans NCIM 3102 after 48 hrs by agar well diffusion assay; format: functional; settings: NCIM 3102, 48 h
Procedure, shortened: (§2)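 Fungal spore suspensions in sterile distilled water set to final 10⁶ CFU/mL; 0.1 mL spread on Potato-Dextrose-Agar. NCCLS agar well diffusion with NCIM standard strains: 6 mm wells given 0.1 mL compound diluted in 1% DMSO, final 16 to 512 µg/mL. Triplicate plates held 48 h at 28 0.2 °C. MIC is lowest concentration fully inhibiting growth.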

[10] = test system: Aspergillus niger; assay: Antifungal activity against Aspergillus niger NCIM 548 after 48 hrs by agar well diffusion assay; format: functional; settings: NCIM 548, 48 h; procedure, shortened: as §2
[11] = test system: Aspergillus oryzae; assay: Antifungal activity against Aspergillus oryzae NCIM 643 after 48 hrs by agar well diffusion assay; format: functional; settings: NCIM 643, 48 h; procedure, shortened: as §2
[12] = test system: Penicillium chrysogenum; assay: Antifungal activity against Penicillium chrysogenum NCIM 738 after 48 hrs by agar well diffusion assay; format: functional; settings: NCIM 738, 48 h; procedure, shortened: as §2
[13] = test system: Bacillus pumilus; assay: Antibacterial activity against Bacillus pumilus NCIM 2327 after 24 hrs by agar well diffusion assay; settings: NCIM 2327, 24 h

## Cc1ccc(S(=O)(=O)NC(=O)Nc2ccccc2C(=O)/C=C/c2cccc(Br)c2)cc1
[1]
  LC50 at 24 h: 4.02 µg/mL (≈ 8.05 µM)
[2]
  MIC: 16 µg/mL (≈ 32 µM)
[3]
  MIC: 64 µg/mL (≈ 128 µM)
[4]
  MIC: 16 µg/mL (≈ 32 µM)
[5]
  MIC: 32 µg/mL (≈ 64.1 µM)
[6]
  MIC: 128 µg/mL (≈ 256 µM)
[7]
  MIC: 16 µg/mL (≈ 32 µM)
[8]
  MIC: 16 µg/mL (≈ 32 µM)
[9]
  MIC: 128 µg/mL (≈ 256 µM)
[10]
  MIC: 64 µg/mL (≈ 128 µM)
[11]
  MIC: 128 µg/mL (≈ 256 µM)
[12]
  MIC: 128 µg/mL (≈ 256 µM)
[13]
  MIC: 16 µg/mL (≈ 32 µM)

## C=CCOc1ccc(/C=C/C(=O)c2ccccc2NC(=O)NS(=O)(=O)c2ccc(C)cc2)cc1
[1]
  LC50 at 24 h: 6.11 µg/mL (≈ 12.8 µM)
[2]
  MIC: 32 µg/mL (≈ 67.1 µM)
[3]
  MIC: 16 µg/mL (≈ 33.6 µM)
[4]
  MIC: 32 µg/mL (≈ 67.1 µM)
[5]
  MIC: 16 µg/mL (≈ 33.6 µM)
[6]
  MIC: 16 µg/mL (≈ 33.6 µM)
[7]
  MIC: 32 µg/mL (≈ 67.1 µM)
[8]
  MIC: 16 µg/mL (≈ 33.6 µM)
[9]
  MIC: 16 µg/mL (≈ 33.6 µM)
[10]
  MIC: 16 µg/mL (≈ 33.6 µM)
[11]
  MIC: 16 µg/mL (≈ 33.6 µM)
[12]
  MIC: 16 µg/mL (≈ 33.6 µM)
[13]
  MIC: 16 µg/mL (≈ 33.6 µM)

## Cc1ccc(S(=O)(=O)NC(=O)Nc2ccccc2C(=O)/C=C/C=C/c2ccccc2)cc1
[1]
  LC50 at 24 h: 18.2 µg/mL (≈ 40.8 µM)
[2]
  MIC: 128 µg/mL (≈ 287 µM)
[3]
  MIC: 128 µg/mL (≈ 287 µM)
[4]
  MIC: 256 µg/mL (≈ 573 µM)
[5]
  MIC: 128 µg/mL (≈ 287 µM)
[6]
  MIC: 256 µg/mL (≈ 573 µM)
[7]
  MIC: 128 µg/mL (≈ 287 µM)
[8]
  MIC: 256 µg/mL (≈ 573 µM)
[9]
  MIC: 256 µg/mL (≈ 573 µM)
[10]
  MIC: 256 µg/mL (≈ 573 µM)
[11]
  MIC: 256 µg/mL (≈ 573 µM)
[12]
  MIC: 256 µg/mL (≈ 573 µM)
[13]
  MIC: 128 µg/mL (≈ 287 µM)

## Cc1ccc(S(=O)(=O)NC(=O)Nc2ccccc2C(=O)/C=C/c2ccc[nH]2)cc1
[1]
  LC50 at 24 h: 32.1 µg/mL (≈ 78.4 µM)
[2]
  MIC: 256 µg/mL (≈ 625 µM)
[3]
  MIC: 128 µg/mL (≈ 313 µM)
[4]
  MIC: 256 µg/mL (≈ 625 µM)
[5]
  MIC: 256 µg/mL (≈ 625 µM)
[6]
  MIC: 256 µg/mL (≈ 625 µM)
[7]
  MIC: 128 µg/mL (≈ 313 µM)
[8]
  MIC: 256 µg/mL (≈ 625 µM)
[9]
  MIC: 256 µg/mL (≈ 625 µM)
[10]
  MIC: 256 µg/mL (≈ 625 µM)
[11]
  MIC: 256 µg/mL (≈ 625 µM)
[12]
  MIC: 256 µg/mL (≈ 625 µM)
[13]
  MIC: 128 µg/mL (≈ 313 µM)

## Cc1ccc(S(=O)(=O)NC(=O)Nc2ccccc2C(=O)/C=C/c2cccnc2)cc1
[1]
  LC50 at 24 h: 14.1 µg/mL (≈ 33.4 µM)
[2]
  MIC: 128 µg/mL (≈ 304 µM)
[3]
  MIC: 128 µg/mL (≈ 304 µM)
[4]
  MIC: 128 µg/mL (≈ 304 µM)
[5]
  MIC: 128 µg/mL (≈ 304 µM)
[6]
  MIC: 128 µg/mL (≈ 304 µM)
[7]
  MIC: 128 µg/mL (≈ 304 µM)
[8]
  MIC: 128 µg/mL (≈ 304 µM)
[9]
  MIC: 128 µg/mL (≈ 304 µM)
[10]
  MIC: 128 µg/mL (≈ 304 µM)
[11]
  MIC: 128 µg/mL (≈ 304 µM)
[12]
  MIC: 128 µg/mL (≈ 304 µM)
[13]
  MIC: 128 µg/mL (≈ 304 µM)

## Cc1ccc(S(=O)(=O)NC(=O)Nc2ccccc2C(=O)/C=C/c2ccncc2)cc1
[1]
  LC50 at 24 h: 16.8 µg/mL (≈ 39.9 µM)
[2]
  MIC: 128 µg/mL (≈ 304 µM)
[3]
  MIC: 64 µg/mL (≈ 152 µM)
[4]
  MIC: 64 µg/mL (≈ 152 µM)
[5]
  MIC: 128 µg/mL (≈ 304 µM)
[6]
  MIC: 64 µg/mL (≈ 152 µM)
[7]
  MIC: 64 µg/mL (≈ 152 µM)
[8]
  MIC: 64 µg/mL (≈ 152 µM)
[9]
  MIC: 64 µg/mL (≈ 152 µM)
[10]
  MIC: 64 µg/mL (≈ 152 µM)
[11]
  MIC: 64 µg/mL (≈ 152 µM)
[12]
  MIC: 64 µg/mL (≈ 152 µM)
[13]
  MIC: 64 µg/mL (≈ 152 µM)

## Cc1ccc(S(=O)(=O)NC(=O)Nc2ccccc2C(=O)/C=C/c2c3ccccc3cc3ccccc23)cc1
[1]
  LC50 at 24 h: 44.3 µg/mL (≈ 85.1 µM)
[2]
  MIC: 512 µg/mL (≈ 983 µM)
[3]
  MIC: 512 µg/mL (≈ 983 µM)
[4]
  MIC: 512 µg/mL (≈ 983 µM)
[5]
  MIC: 512 µg/mL (≈ 983 µM)
[6]
  MIC: 512 µg/mL (≈ 983 µM)
[7]
  MIC: 512 µg/mL (≈ 983 µM)
[8]
  MIC: 512 µg/mL (≈ 983 µM)
[9]
  MIC: 512 µg/mL (≈ 983 µM)
[10]
  MIC: 512 µg/mL (≈ 983 µM)
[11]
  MIC: 512 µg/mL (≈ 983 µM)
[12]
  MIC: 512 µg/mL (≈ 983 µM)
[13]
  MIC: 512 µg/mL (≈ 983 µM)
